Measurements: ChEMBL document CHEMBL4184148 (Bioorg Med Chem Lett, 2017)

Columns and labels:
[1] = biological target: Cytoplasmic tyrosine-protein kinase BMX (Homo sapiens) (UniProt P51813); experiment: Binding affinity to wild-type human full length BMX (M1 to H675 residues) expressed in Escherichia coli BL21 at 1 uM by Kinomescan method relative to control
[2] = biological target: Calcium/calmodulin-dependent protein kinase kinase 2 (Homo sapiens) (UniProt Q96RR4); experiment: Binding affinity to wild-type human partial length CAMKK2 (D65 to V471 residues) expressed in Escherichia coli BL21 at 1 uM by Kinomescan method relative to control
[3] = biological target: Peripheral plasma membrane protein CASK (Homo sapiens) (UniProt O14936); experiment: Binding affinity to wild-type human partial length CASK (M1 to H315 residues) expressed in HEK293 cells at 1 uM by Kinomescan method relative to control; format: cell-based
[4] = biological target: Cyclin-dependent kinase 11B (Homo sapiens) (UniProt P21127); experiment: Binding affinity to wild-type human partial length CDC2L1 (P353 to G692 residues) expressed in Escherichia coli BL21 at 1 uM by Kinomescan method relative to control
[5] = biological target: Dual specificity protein kinase CLK3 (Homo sapiens) (UniProt P49761); experiment: Binding affinity to wild-type human full length CLK3 (M1 to R490 residues) expressed in Escherichia coli BL21 at 1 uM by Kinomescan method relative to control
Summary of the method: (§1)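 Run as one kinome-wide competition binding panel with each compound at a single fixed concentration. Results were plotted as a kinome-wide selectivity map.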

[6] = biological target: Casein kinase I isoform gamma-3 (Homo sapiens) (UniProt Q9Y6M4); experiment: Binding affinity to wild-type human full length CSNK1G3 (M1 to K447 residues) expressed in Escherichia coli BL21 at 1 uM by Kinomescan method relative to control; summary of the method: as §1
[7] = system: Epidermal growth factor receptor (Homo sapiens), P00533 [G719C]; experiment: Binding affinity to human partial length EGFR G719C mutant (R669 to V1011 residues) expressed in Escherichia coli BL21 at 1 uM by Kinomescan method relative to control
[8] = system: Epidermal growth factor receptor (Homo sapiens), P00533 [UNDEFINED MUTATION]; experiment: Binding affinity to human partial length EGFR L747-E749del/A750P mutant expressed in Escherichia coli BL21 at 1 uM by Kinomescan method relative to control
[9] = biological target: Eukaryotic translation initiation factor 2-alpha kinase 1 (Homo sapiens) (UniProt Q9BQI3); experiment: Binding affinity to wild-type human partial length EIF2AK1 (Q147 to E603 residues) expressed in HEK293 cells at 1 uM by Kinomescan method relative to control; format: cell-based
[10] = biological target: Ephrin type-B receptor 2 (Homo sapiens) (UniProt P29323); experiment: Binding affinity to wild-type human partial length EPHB2 (I597 to L902 residues) expressed in Escherichia coli BL21 at 1 uM by Kinomescan method relative to control
[11] = biological target: Mitogen-activated protein kinase 1 (Homo sapiens) (UniProt P28482); experiment: Binding affinity to wild-type human full length ERK2 (M1 to S360 residues) expressed in Escherichia coli BL21 at 1 uM by Kinomescan method relative to control; summary of the method: as §1
[12] = biological target: Glycogen synthase kinase-3 beta (Homo sapiens) (UniProt P49841); experiment: Binding affinity to wild-type human full length GSK3B (M1 to T433 residues) expressed in HEK293 cells at 1 uM by Kinomescan method relative to control; format: cell-based; summary of the method: as §1
[13] = biological target: Homeodomain-interacting protein kinase 2 (Homo sapiens) (UniProt Q9H2X6); experiment: Binding affinity to wild-type human partial length HIPK2 (M153 to S564 residues) expressed in HEK293 cells at 1 uM by Kinomescan method relative to control; format: cell-based
[14] = biological target: Homeodomain-interacting protein kinase 3 (Homo sapiens) (UniProt Q9H422); experiment: Binding affinity to wild-type human partial length HIPK3 (M153 to N562 residues) expressed in HEK293 cells at 1 uM by Kinomescan method relative to control; format: cell-based
[15] = biological target: Inhibitor of nuclear factor kappa-B kinase subunit alpha (Homo sapiens) (UniProt O15111); experiment: Binding affinity to wild-type human full length IKK-alpha (M1 to E745 residues) expressed in HEK293 cells at 1 uM by Kinomescan method relative to control; format: cell-based; summary of the method: as §1
[16] = biological target: Mitogen-activated protein kinase kinase kinase 9 (Homo sapiens) (UniProt P80192); experiment: Binding affinity to wild-type human partial length MLK1 (V88 to W426 residues) expressed in Escherichia coli BL21 at 1 uM by Kinomescan method relative to control
[17] = biological target: Myosin-IIIb (Homo sapiens) (UniProt Q8WXR4); experiment: Binding affinity to wild-type human partial length MYO3B (M1 to D357 residues) expressed in Escherichia coli BL21 at 1 uM by Kinomescan method relative to control
[18] = biological target: Serine/threonine-protein kinase Nek2 (Homo sapiens) (UniProt P51955); experiment: Binding affinity to wild-type human partial length NEK2 (M1 to K309 residues) expressed in Escherichia coli BL21 at 1 uM by Kinomescan method relative to control
[19] = biological target: Cyclin-dependent kinase 18 (Homo sapiens) (UniProt Q07002); experiment: Binding affinity to wild-type human full length PCTK3 (M3 to F474 residues) expressed in Escherichia coli BL21 at 1 uM by Kinomescan method relative to control
Summary of the method: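 Kinome-wide competition binding panel run by an outside provider, with each compound tested at a single concentration. Activity is read against the kinase panel.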

[20] = biological target: cAMP-dependent protein kinase catalytic subunit PRKX (Homo sapiens) (UniProt P51817); experiment: Binding affinity to wild-type human partial length PRKX (M1 to F358 residues) expressed in Escherichia coli BL21 at 1 uM by Kinomescan method relative to control
[21] = biological target: Serine/threonine-protein kinase RIO1 (Homo sapiens) (UniProt Q9BRS2); experiment: Binding affinity to wild-type human full length RIOK1 (M1 to K568 residues) expressed in Escherichia coli BL21 at 1 uM by Kinomescan method relative to control
[22] = biological target: Receptor-interacting serine/threonine-protein kinase 4 (Homo sapiens) (UniProt P57078); experiment: Binding affinity to wild-type human partial length RIPK4 (M1 to V303 residues) expressed in HEK293 cells at 1 uM by Kinomescan method relative to control; format: cell-based
[23] = biological target: Rho-associated protein kinase 2 (Homo sapiens) (UniProt O75116); experiment: Binding affinity to wild-type human partial length ROCK2 (M1 to T431 residues) expressed in HEK293 cells at 1 uM by Kinomescan method relative to control; format: cell-based
[24] = biological target: Ribosomal protein S6 kinase alpha-3 (Homo sapiens) (UniProt P51812); experiment: Binding affinity to wild-type human partial length N-terminal RSK3 kinase domain 1 (M1 to Q385 residues) expressed in Escherichia coli BL21 at 1 uM by Kinomescan method relative to control
[25] = biological target: Tyrosine-protein kinase SYK (Homo sapiens) (UniProt P43405); experiment: Binding affinity to wild-type human partial length SYK (D354 to N635 residues) expressed in Escherichia coli BL21 at 1 uM by Kinomescan method relative to control

Homeodomain-interacting protein kinase 3 (Homo sapiens), sequence (Q9H422 whole entry, looked up, the tested form may be a part): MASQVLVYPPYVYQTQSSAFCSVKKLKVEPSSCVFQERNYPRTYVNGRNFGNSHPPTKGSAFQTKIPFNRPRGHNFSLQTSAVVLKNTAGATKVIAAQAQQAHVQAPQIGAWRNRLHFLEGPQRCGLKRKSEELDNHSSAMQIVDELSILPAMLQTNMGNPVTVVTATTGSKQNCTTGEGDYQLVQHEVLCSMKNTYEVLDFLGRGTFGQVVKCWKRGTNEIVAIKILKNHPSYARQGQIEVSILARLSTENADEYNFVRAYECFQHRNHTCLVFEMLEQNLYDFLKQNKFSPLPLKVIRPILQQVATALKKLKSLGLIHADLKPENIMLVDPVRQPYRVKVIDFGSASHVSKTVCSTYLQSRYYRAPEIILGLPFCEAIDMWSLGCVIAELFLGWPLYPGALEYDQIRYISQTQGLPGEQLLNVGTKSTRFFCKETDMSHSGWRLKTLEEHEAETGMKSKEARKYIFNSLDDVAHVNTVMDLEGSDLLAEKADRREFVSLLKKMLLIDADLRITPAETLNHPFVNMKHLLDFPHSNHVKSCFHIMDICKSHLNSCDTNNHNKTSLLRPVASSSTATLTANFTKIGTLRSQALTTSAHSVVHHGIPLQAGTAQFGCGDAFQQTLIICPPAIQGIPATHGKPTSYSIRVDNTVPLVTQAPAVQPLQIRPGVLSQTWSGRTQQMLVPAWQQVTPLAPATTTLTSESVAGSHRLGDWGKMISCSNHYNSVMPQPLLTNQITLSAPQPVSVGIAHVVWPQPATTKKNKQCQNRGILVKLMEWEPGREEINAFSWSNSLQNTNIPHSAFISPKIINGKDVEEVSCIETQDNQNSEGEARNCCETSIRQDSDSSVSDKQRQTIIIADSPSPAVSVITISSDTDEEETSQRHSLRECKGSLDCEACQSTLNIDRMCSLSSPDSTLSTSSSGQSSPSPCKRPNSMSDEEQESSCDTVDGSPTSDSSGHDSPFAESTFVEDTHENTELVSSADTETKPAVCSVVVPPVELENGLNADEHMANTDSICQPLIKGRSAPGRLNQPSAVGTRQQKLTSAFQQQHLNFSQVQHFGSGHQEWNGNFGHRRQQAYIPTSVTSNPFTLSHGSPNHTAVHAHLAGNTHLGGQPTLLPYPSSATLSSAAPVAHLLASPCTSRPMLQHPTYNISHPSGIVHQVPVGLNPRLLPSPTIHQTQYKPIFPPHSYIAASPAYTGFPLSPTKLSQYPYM
Rho-associated protein kinase 2 (Homo sapiens), sequence (O75116 whole entry, looked up, the tested form may be a part): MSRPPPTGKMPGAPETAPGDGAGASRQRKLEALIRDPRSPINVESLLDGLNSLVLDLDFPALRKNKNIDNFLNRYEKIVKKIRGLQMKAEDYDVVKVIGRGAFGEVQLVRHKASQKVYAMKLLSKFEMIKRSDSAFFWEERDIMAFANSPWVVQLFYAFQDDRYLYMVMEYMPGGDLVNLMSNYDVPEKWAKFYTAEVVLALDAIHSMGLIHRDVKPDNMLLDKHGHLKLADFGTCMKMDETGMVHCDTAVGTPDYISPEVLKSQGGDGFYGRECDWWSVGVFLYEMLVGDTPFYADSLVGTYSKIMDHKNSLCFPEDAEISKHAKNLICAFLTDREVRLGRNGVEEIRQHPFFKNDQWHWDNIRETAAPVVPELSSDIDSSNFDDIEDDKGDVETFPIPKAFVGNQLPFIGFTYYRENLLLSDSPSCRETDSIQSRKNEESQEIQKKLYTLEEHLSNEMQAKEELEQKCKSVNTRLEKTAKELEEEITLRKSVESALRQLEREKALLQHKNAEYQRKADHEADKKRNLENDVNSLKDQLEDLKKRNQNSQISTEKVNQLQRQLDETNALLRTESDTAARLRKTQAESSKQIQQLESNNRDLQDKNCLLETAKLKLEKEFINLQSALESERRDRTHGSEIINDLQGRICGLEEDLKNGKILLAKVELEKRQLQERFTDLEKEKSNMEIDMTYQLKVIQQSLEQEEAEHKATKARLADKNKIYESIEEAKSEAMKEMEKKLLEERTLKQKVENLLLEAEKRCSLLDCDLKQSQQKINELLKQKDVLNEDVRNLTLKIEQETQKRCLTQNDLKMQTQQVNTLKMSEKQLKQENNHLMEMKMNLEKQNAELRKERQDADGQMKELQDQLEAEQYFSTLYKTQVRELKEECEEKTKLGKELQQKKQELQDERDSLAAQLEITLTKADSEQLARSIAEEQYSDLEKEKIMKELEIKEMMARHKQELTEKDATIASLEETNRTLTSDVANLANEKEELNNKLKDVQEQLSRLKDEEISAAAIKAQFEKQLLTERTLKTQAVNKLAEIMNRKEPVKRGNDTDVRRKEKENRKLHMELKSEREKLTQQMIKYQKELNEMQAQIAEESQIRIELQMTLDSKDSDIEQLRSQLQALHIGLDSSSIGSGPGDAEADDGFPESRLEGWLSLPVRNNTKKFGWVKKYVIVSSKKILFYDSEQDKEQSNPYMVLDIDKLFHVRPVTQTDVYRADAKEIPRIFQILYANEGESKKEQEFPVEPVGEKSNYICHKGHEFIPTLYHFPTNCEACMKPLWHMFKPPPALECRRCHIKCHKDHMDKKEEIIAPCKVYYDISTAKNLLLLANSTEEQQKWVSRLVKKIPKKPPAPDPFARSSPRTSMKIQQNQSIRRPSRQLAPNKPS
Serine/threonine-protein kinase RIO1 (Homo sapiens), sequence (Q9BRS2 whole entry, the tested form may be a part): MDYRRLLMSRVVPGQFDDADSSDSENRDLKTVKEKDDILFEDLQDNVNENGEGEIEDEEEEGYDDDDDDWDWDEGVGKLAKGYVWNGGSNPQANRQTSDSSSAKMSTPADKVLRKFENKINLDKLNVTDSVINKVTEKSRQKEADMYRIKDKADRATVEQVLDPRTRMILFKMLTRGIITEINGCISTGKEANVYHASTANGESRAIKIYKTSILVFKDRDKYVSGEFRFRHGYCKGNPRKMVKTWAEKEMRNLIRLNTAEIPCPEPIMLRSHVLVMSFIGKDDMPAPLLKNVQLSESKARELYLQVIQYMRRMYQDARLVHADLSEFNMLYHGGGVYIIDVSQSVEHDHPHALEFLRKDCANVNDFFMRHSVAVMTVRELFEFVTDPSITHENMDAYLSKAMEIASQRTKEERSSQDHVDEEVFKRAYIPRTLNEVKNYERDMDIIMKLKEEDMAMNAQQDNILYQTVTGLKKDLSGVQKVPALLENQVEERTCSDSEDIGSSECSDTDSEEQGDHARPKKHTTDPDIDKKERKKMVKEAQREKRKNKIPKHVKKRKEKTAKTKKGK
Cytoplasmic tyrosine-protein kinase BMX (Homo sapiens), sequence (P51813 whole entry, the tested form may be a part): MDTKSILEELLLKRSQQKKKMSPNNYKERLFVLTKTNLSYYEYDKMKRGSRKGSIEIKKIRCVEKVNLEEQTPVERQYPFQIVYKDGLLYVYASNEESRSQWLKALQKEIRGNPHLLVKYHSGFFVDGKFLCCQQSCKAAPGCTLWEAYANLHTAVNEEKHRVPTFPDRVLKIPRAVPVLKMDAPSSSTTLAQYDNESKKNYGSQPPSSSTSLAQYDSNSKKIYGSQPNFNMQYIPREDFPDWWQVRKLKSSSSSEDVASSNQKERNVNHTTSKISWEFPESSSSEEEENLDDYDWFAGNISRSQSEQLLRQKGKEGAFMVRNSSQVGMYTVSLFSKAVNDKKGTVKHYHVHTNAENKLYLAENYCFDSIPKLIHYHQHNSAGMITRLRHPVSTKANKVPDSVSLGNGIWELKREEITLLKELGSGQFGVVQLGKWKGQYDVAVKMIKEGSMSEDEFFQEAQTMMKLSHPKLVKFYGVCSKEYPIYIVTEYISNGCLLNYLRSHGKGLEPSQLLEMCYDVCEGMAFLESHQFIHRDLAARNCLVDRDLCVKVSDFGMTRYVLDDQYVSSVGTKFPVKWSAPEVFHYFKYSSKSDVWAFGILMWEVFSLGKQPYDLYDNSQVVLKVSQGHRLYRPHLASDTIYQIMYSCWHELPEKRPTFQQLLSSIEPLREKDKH
Cyclin-dependent kinase 11B (Homo sapiens), sequence (P21127 whole entry, the tested form may be a part): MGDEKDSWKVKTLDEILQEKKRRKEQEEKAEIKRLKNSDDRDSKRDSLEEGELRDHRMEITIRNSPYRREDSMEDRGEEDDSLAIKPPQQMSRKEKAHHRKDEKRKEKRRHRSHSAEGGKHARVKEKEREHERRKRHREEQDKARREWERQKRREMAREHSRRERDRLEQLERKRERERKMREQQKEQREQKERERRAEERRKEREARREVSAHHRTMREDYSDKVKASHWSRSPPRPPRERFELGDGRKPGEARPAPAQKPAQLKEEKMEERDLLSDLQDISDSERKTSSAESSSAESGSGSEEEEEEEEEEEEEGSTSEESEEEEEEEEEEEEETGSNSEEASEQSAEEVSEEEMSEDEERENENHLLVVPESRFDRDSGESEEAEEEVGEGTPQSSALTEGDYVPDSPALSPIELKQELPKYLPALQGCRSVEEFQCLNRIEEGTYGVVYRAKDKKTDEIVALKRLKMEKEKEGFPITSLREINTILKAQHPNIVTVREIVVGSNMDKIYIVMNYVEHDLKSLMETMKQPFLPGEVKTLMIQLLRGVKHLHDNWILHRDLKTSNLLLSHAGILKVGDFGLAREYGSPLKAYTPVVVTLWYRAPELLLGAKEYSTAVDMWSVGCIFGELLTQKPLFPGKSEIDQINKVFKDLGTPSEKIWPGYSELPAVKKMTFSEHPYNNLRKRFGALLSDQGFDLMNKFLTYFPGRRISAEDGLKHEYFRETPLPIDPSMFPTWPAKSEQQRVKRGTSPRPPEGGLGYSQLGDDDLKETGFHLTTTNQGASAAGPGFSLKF
Mitogen-activated protein kinase 1 (Homo sapiens), sequence (P28482 whole entry, the tested form may be a part): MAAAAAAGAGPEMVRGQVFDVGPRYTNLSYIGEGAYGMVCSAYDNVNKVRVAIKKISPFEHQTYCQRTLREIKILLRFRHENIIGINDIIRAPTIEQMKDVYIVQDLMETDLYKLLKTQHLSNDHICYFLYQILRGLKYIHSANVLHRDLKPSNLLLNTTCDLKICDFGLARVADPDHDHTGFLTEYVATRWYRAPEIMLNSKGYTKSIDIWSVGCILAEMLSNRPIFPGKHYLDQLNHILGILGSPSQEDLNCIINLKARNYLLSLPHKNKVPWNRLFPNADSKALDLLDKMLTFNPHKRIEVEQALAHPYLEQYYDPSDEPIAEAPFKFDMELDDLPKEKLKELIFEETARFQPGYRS

| SMILES | Activity [1] [%] | Activity [2] [%] | Activity [3] [%] | Activity [4] [%] | Activity [5] [%] | Activity [6] [%] | Activity [7] [%] | Activity [8] [%] | Activity [9] [%] | Activity [10] [%] | Activity [11] [%] | Activity [12] [%] | Activity [13] [%] | Activity [14] [%] | Activity [15] [%] | Activity [16] [%] | Activity [17] [%] | Activity [18] [%] | Activity [19] [%] | Activity [20] [%] | also measured |
| --- | --- | --- | --- | --- | --- | --- | --- | --- | --- | --- | --- | --- | --- | --- | --- | --- | --- | --- | --- | --- | --- |
| CCC(=O)Nc1ccc(C(=O)Nc2ccc(Nc3ncc4c(n3)N(C)c3ccc(C)cc3C(=O)N4C)cc2)cc1 | 90 | 89 | 80 | 100 | 91 | 97 | 95 | 48 | 93 | 93 | 87 | 82 | 100 | 67 | 99 | 88 | 100 | 100 | 86 | 80 | Activity [21]: 68%; Activity [22]: 86%; Activity [23]: 78%; Activity [24]: 85%; Activity [25]: 87% |
| C=CC(=O)Nc1ccc(C(=O)Nc2ccc(Nc3ncc4c(n3)N(C)c3ccc(C)cc3C(=O)N4C)cc2)cc1 | 99 | 92 | 97 | 97 | 89 | 100 | 99 | 76 | 100 | 96 | 99 | 92 | 94 | 95 | 100 | 100 | 100 | 99 | 99 | 100 | Activity [21]: 84%; Activity [22]: 91%; Activity [23]: 100%; Activity [24]: 89%; Activity [25]: 74% |
